Calls of active or inactive are those of the source. The calls are words filed in the database; no cut-off is given here.
Experiments:
[1] = molecular target: DNA topoisomerase 2-alpha (Homo sapiens, UniProt P11388); assay: Inhibition of human topoisomerase 2 alpha-mediated decatenation of kDNA at 100 uM after 15 mins
[2] = system: HL-60; assay: Antiproliferative activity against human HL60 cells after 72 hrs by sulforhodamine B assay; assay type: functional, cell-based; conditions: HL-60, 72 h, in the assay text read “MTT assay” for “sulforhodamine B assay”
In short: (§1)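 Cells seeded and exposed in triplicate to graded compound concentrations for 72 h. Suspension cells read by MTT conversion to coloured product; adherent cells read by sulforhodamine B. IC50 (50% growth inhibition versus untreated control) derived by the Logit method.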

[3] = system: SGC-7901; assay: Antiproliferative activity against human SGC7901 cells after 72 hrs by sulforhodamine B assay; assay type: functional, cell-based; conditions: SGC-7901, 72 h; in short: as §1
[4] = system: HT-29; assay: Antiproliferative activity against human HT-29 cells after 72 hrs by sulforhodamine B assay; assay type: functional, cell-based; conditions: HT-29, 72 h; in short: as §1
[5] = system: HeLa; assay: Antiproliferative activity against human HeLa cells after 72 hrs by sulforhodamine B assay; assay type: functional, cell-based; in short: as §1
[6] = system: Mus musculus; assay: Toxicity in Kunming mouse bearing mouse S180 cells assessed as change in body weight at 50 mg/kg/day, ip for 2 days (reference value: 18.1 g); assay type: organism-based, CCRF S-180; parameters: route intraperitoneal; conditions: in vivo, 48 h
[7] = system: CCRF S-180; assay: Antitumor activity against mouse S180 cells transplanted in Kunming mouse assessed as inhibition of tumor growth at 50 mg/kg/day, iv for 2 days; assay type: functional; conditions: CCRF S-180, 48 h
In short: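 Female Kunming mice, 7 weeks old, 18-22 g, were inoculated sc in the right armpit with S-180 sarcoma. Dosing started the next day: the drug iv, vehicle controls normal saline. After treatment, mice were killed, and solid tumors were excised and weighed. Inhibitory rate (%) = (mean control tumor weight − mean treated tumor weight)/mean control tumor weight × 100.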

[8] = system: KB; assay: Antiproliferative activity against human KB cells after 72 hrs by sulforhodamine B assay; assay type: functional, cell-based; in short: as §1
[9] = Antiproliferative activity against human KB/VCR cells after 72 hrs by sulforhodamine B assay; assay type: functional, cell-based; in short: as §1

DNA topoisomerase 2-alpha, sequence (P11388 whole entry): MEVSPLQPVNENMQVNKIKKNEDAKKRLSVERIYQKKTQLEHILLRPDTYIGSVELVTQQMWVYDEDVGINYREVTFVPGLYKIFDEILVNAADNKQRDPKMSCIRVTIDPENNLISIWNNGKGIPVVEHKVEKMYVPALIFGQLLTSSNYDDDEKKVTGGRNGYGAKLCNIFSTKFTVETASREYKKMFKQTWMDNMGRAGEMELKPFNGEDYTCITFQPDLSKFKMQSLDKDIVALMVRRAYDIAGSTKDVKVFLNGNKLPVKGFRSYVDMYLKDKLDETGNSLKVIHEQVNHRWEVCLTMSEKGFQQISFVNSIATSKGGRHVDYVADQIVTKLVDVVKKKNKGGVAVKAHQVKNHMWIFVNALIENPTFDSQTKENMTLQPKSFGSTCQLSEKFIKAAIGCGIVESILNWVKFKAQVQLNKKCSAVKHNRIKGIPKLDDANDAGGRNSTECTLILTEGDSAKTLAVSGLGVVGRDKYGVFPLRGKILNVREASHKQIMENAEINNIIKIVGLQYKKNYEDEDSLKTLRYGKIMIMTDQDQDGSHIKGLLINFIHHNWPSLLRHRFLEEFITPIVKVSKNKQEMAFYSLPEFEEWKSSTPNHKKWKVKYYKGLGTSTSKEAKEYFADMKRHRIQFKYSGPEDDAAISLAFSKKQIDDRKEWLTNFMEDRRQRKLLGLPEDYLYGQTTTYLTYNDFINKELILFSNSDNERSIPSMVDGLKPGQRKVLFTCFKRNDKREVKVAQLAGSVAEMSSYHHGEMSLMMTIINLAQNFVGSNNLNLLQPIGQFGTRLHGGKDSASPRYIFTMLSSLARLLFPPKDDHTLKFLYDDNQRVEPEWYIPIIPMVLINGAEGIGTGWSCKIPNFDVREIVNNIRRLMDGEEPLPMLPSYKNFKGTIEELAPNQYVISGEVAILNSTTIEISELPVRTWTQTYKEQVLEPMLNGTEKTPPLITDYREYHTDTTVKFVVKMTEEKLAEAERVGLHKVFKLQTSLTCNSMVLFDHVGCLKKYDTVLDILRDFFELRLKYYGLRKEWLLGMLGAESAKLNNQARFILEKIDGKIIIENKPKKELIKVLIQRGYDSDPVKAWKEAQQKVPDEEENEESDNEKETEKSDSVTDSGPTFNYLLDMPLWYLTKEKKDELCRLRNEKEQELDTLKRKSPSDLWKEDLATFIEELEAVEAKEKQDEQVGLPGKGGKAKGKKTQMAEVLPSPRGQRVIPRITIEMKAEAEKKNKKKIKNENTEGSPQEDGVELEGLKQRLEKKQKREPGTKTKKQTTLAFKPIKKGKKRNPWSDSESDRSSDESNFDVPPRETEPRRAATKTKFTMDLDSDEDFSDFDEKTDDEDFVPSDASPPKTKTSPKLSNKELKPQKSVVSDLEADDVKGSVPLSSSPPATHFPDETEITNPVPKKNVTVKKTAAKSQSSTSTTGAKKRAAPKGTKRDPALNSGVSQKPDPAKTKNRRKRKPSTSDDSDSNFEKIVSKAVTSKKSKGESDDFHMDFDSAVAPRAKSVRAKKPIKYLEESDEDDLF

Row | Compound | inhibition (active/not active) [1] | IC50 [2] [µM] | IC50 [3] [µM] | IC50 [4] [µM] | IC50 [5] [µM] | Activity [6] [g] | inhibition in vivo at 50 mg/kg/day [7] [%] | IC50 [8] [µM] | IC50 [9] [µM]
1 | Fc1cccc(NC(=S)N/N=C/c2ccc3ccccc3n2)c1 | inactive | 43.8 | 79.9 | 74.7 | 70.1 |  |  |  | 
2 | CN(C)C(=S)N/N=C/c1cc2cccnc2s1 | Active | > 100 | 21.4 | 13.4 | 48.4 |  |  |  | 
3 | CN(C)C(=S)N/N=C/c1cnc2ccccc2n1 | Active | 0.09 | 0.17 | 0.45 | 0.75 |  |  |  | 
4 | Cc1cccc(NC(=S)N/N=C/c2ccc3ccccc3n2)c1 |  | > 100 | > 100 | > 100 | > 100 |  |  |  | 
5 | CC(C)c1cccc(C(C)C)c1NC(=S)N/N=C/c1ccc2ccccc2n1 |  | 19.5 | 23.5 | 20.7 | 16.4 |  |  |  | 
6 | S=C(N/N=C/c1ccc2ccccc2n1)Nc1ccc(Br)cc1 |  | 27.5 | 69.4 | 54.4 | 56.8 |  |  |  | 
7 | CN(C)C(=S)N/N=C/c1nc2ccccc2c2ncccc12 | Active | 0.43 | 0.04 | 0.04 | 1.72 |  |  |  | 
8 | NC(=S)N/N=C/c1ccc2ccccc2n1 | inactive | > 100 | 32.7 | 100 | 0.96 |  |  |  | 
9 | Cc1ccc(NC(=O)N/N=C/c2ccc3ccccc3n2)cc1 |  | > 100 | > 100 | > 100 | > 100 |  |  |  | 
10 | NC(=S)N/N=C/c1nc2ccccc2c2ncccc12 | Active | > 100 | 7.36 | 11.5 | 21.9 |  |  |  | 
11 | CN(C)C(=S)N/N=C/c1ccc2cccnc2n1 | Active | 0.56 | 0.63 | 0.41 | 0.97 |  |  |  | 
12 | S=C(N/N=C/c1ccc2ccccc2n1)Nc1ccc(Cl)cc1 |  | > 100 | 87.6 | 97.2 | > 100 |  |  |  | 
13 | NC(=S)N/N=C/c1nc2ccccc2s1 | inactive | > 100 | > 100 | > 100 | 5.35 |  |  |  | 
14 | S=C(N/N=C/c1ccc2ccccc2n1)Nc1cccc(Br)c1 |  | 53.8 | 78.6 | 58.9 | 70 |  |  |  | 
15 | N#Cc1ccc(NC(=S)N/N=C/c2ccc3ccccc3n2)cc1 |  | 4.66 | 23.7 | 15.6 | 20 |  |  |  | 
16 | Fc1ccc(NC(=S)N/N=C/c2ccc3ccccc3n2)cc1 |  | 17 | 32.3 | 28.5 | 33.2 |  |  |  | 
17 | O=c1[nH]cc(F)c(=O)[nH]1 [FLUOROURACIL] |  |  |  |  |  | 27.5 | 80.7 |  | 
18 | NC(=S)N/N=C/c1cc2cccnc2s1 |  | > 100 | 100 | > 100 | 6.29 |  |  |  | 
19 | CC[C@]1(O)C[C@H]2CN(CCc3c([nH]c4ccccc34)[C@@](C(=O)OC)(c3cc4c(cc3OC)N(C=O)[C@H]3[C@@](O)(C(=O)OC)[C@H](OC(C)=O)[C@]5(CC)C=CCN6CC[C@]43[C@@H]65)C2)C1 [VINCRISTINE] |  |  |  |  |  |  |  | 0.01 | 0.84

Source: ChEMBL document CHEMBL1157101, “A series of alpha-heterocyclic carboxaldehyde thiosemicarbazones inhibit topoisomerase IIalpha catalytic activity” (J Med Chem, 2010)
